Only some compounds are listed: those with a hit (about 3.5% of all), similar ones and a draw of the others.
RGS4 pot = RGS4 potentiation or activation | HEK293 M3R/inducible RGS4, carbachol calcium flux Fluo4; stronger effect = lower value | B-score at 10 µM | 310,000 compounds, 0.92% hits;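 active = B-score of the integrated calcium signal more than 4 SD below the library mean, with starting fluorescence not abnormally high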;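 note: negative B-score means reduced calcium response which marks RGS4 activation or potentiation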
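Also added: carbachol at ECmax as muscarinic agonist stimulus; Assay system: HEK293 cells with stable M3R and inducible RGS4; Timing: overnight RGS4 induction, 30 min dye load 37 °C, 20 min compound RT; Measured by: Fluo4-AM (2 µM) calcium-flux fluorescence, kinetic read.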
MrgX1 PAM = allosterically activates human MrgX1 receptor signaling; B-score at 10 µM; MrgX1-HEK293, Fluo-4 calcium flux, FDSS; stronger effect = higher value; 310,000 compounds, 0.63% hits; Q96LB2;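 active = plate-corrected calcium response at least 3 library SD above typical, normal starting fluorescence, not activating the receptor alone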;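 note: compound read alongside a low EC10 to EC30 dose of BAM8-22 agonist; peak minus trough fluorescence over baseline measured at the second addition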
Target sequence (Q96LB2 whole entry, looked up): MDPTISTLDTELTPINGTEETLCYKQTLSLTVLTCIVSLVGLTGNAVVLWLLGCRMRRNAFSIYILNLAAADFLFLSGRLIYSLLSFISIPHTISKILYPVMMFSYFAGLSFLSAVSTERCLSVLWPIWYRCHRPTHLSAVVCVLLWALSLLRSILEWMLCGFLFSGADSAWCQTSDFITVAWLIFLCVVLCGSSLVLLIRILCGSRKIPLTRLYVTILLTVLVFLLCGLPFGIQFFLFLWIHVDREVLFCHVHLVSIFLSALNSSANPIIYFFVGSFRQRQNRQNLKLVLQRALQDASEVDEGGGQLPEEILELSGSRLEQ
MrgX1 antag = antagonists of human MrgX1 receptor; 310,000 compounds, 1.3% hits; B-score at 10 µM; Q96LB2; MRGX1-HEK293 calcium flux, Fluo-4, BAM8-22 antagonism; stronger effect = lower value;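 active = calcium-response B-score plate-corrected more than 3 library SD below zero, starting fluorescence within 5 deviations, no agonist response on first addition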;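 note: peak minus trough fluorescence over baseline after final BAM8-22 challenge near maximal dose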
RGS4 block = inhibitors of human RGS4 | 310,000 compounds, 0.45% hits | P49798 | B-score at 10 µM | HEK293 M3R/RGS4 inducible, Fluo-4 calcium flux; stronger effect = higher value; triggered by carbachol at its EC20;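 active = B-score, a plate-corrected calcium signal, over three deviations above library mean, with baseline fluorescence within five deviations of library mean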;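 note: RGS4 expression induced by doxycycline in cells with stable M3 receptor; B-score is computed from the integrated fluorescence ratio over baseline after carbachol; higher B-score means a larger calcium signal and so more RGS4 inhibition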
MrgX1 agonist = agonists of human MrgX1 receptor; MrgX1-HEK293 cells, Fluo-4 calcium fluorescence, agonist mode; stronger effect = higher value; B-score at 10 µM; 310,000 compounds, 0.44% hits; AID 588627;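 active = calcium response B-score plate-corrected fluorescence ratio at least 3 library SD, with starting fluorescence B-score inside 5 SD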
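Test system: HEK293 cells stably expressing human MrgX1 receptor; Input: fifteen thousand cells per well; Dosing: compound delivered in addition one of three; Schedule: overnight seeding, then 1 h dark dye loading; Technique: Fluo-4 NW calcium fluorescence; Measure: B-scored fluorescence response ratio; Controls: positive and negative controls per plate.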
RGS4 block valid = validation of RGS4 inhibitors | HEK293 M3R/RGS4, carbachol calcium Fluo-4 fluorescence; carbachol added at its EC20; 0 = buffer wells, 100 = carbachol control | shares compounds with RGS4 block | 1,700 compounds, 65% hits | calcium response, % at 10 µM;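 active = duplicate-averaged calcium response above the buffer-only control mean plus 5 SD of those controls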;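 note: integrated fluorescence ratio F max minus min over baseline F0; higher response in RGS4-induced cells means RGS4 inhibition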
RGS4 uninduced = checks RGS4 inhibitor effects in non-induced HEK293 M3R cells | 1,900 compounds, 20% hits | activity (percent), % at 10 µM | shares compounds with RGS4 block | carbachol calcium Fluo-4; submaximal (EC20) carbachol stimulus; buffer wells 0%, carbachol control wells 100% | AID 493000; call rule not given here;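 note: RGS4 induction absent so cells express M3R without RGS4; higher means more calcium signal and flags a non-specific hit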
RGS4 inh ctr2 = signal in non-induced cells without carbachol, RGS4 inhibitor counter-screen | shares compounds with RGS4 block | HEK293 M3R/RGS4 non-induced, Fluo-4 calcium, no carbachol; normalised: buffer wells 0%, carbachol wells 100% | calcium response (agonist-mode artifact), % at 10 µM | 1,900 compounds, 22% hits | AID 493001;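 active = duplicate-averaged calcium rise in uninduced cells above buffer wells' mean plus 5 SD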
* marks the source's active call; other numbers are inactive results; i = inactive; x = no result given.

SMILES	RGS4 pot	MrgX1 PAM	MrgX1 antag	RGS4 block	MrgX1 agonist	RGS4 block valid	RGS4 uninduced	RGS4 inh ctr2
CCOC(=O)c1c(-c2ccc(C)o2)csc1NC(=O)CSc1nncs1	i	i	i	13*	i	11%*	i	i
COc1ccc(NS(=O)(=O)c2cc(-c3cnc(C4CC4)o3)ccc2C)cc1	i	i	i	i	i	x	x	x
COCc1ccc(CN2CCC(C(=O)Nc3cccc(-c4cscn4)c3)CC2)o1	i	i	i	i	i	x	x	x
O=C1CC(C(=O)N2CCCc3ccccc32)CN1c1ccc(Cl)cc1 (stereo not drawn)	i	i	i	i	i	x	x	x
O=C(c1cc(-c2ccccc2)n[nH]1)N1CCc2c([nH]c3ccccc23)C1c1ccccn1 (stereo not drawn)	i	i	i	7.3*	i	27%*	30%*	i
Cc1nn2c(-c3ccncc3)ccnc2c1Br	i	i	i	i	i	i	i	i
CC1=C(C(=O)c2ccccc2)C(c2cccc([N+](=O)[O-])c2)NC(=S)N1 (stereo not drawn)	i	i	i	10*	i	23%*	33%*	i
COc1ccc(-c2cc(C(=O)N(C)CCc3ccc(OC)c(OC)c3)c3ccccc3n2)cc1	i	i	i	i	i	x	x	x
O=C1NC(c2ccccc2)=C(c2nc3ccccc3s2)C(c2ccc(F)cc2)N1 (stereo not drawn)	i	i	i	i	i	x	i	i
NC[C@@H]1O[C@H](C23CC4CC(CC(C4)C2)C3)Cc2c1ccc(O)c2O	i	i	i	10*	i	10%*	i	i
O=c1nc(N2CCCC2)nc(Nc2ccccc2)[nH]1	i	i	i	i	i	i	i	i
Cc1[nH]n(-c2ccc(Br)cc2)c(=O)c1C=Nc1ccc(S(=O)(=O)Nc2nccs2)cc1	i	i	i	18*	i	9.5%*	i	i
CCOC(=O)c1sc(=S)n(-c2ccccc2)c1N(C(C)=O)C(C)=O	i	i	i	4.9*	i	i	i	i
O=c1[nH]nc(-c2ccc(F)cc2)cc1Cc1ccc(F)cc1	i	i	i	i	i	x	i	i
Cc1cc(Nc2ccccc2)n2nc(C)c(-c3ccccc3)c2n1	i	i	i	i	i	i	i	i
CC(=O)C1=NOC(CNc2ncc(C(F)(F)F)cc2Cl)C1 (stereo not drawn)	i	i	i	i	i	x	i	i
CC(=O)N1CCc2cc(S(=O)(=O)NC(C)c3ccccc3)ccc21 (stereo not drawn)	i	i	i	i	i	i	i	i
COc1ccc(-c2csc(Nc3cc(C)ccn3)n2)cc1OC	i	i	i	i	i	i	i	i
Cc1cccc(-n2c3nc(=O)[nH]c(=O)c-3cc3c(C)nn(-c4ccccc4)c32)c1C	i	i	i	7*	i	i	i	i
Cc1ccc(NC(=O)CSCC(=O)Nc2cc(Cl)ccc2N2CCOCC2)cc1	i	i	i	i	i	x	x	x
Nc1nn2cc(-c3ccc(Br)cc3)nc2c2ccccc12	i	i	i	7*	i	10%*	i	i
CC(C)Oc1ccc(C(=O)/C=C2/C(=O)Nc3ccccc32)cc1	i	i	i	5.1*	i	10%*	72%*	i

Screens deposited in PubChem BioAssay by Johns Hopkins Ion Channel Center.
